Measurements: ChEMBL document CHEMBL4196149, “Antiproliferative Alkaloids from Alangium longiflorum, an Endangered Tropical Plant Species” (J Nat Prod, 2018)
pIC50: −log10 of the molar value. Calls of active or inactive are those of the source. The calls are words filed in the database; no cut-off is given here.

Tests used:
MCF7 [1] = assay: Antiproliferative activity against human MCF7 cells after 48 hrs by SRB assay; format: functional, cell-based; settings: MCF7, 48 h
MDA-MB-231 [2] = assay: Antiproliferative activity against human MDA-MB-231 cells after 24 hrs by SRB assay; format: functional, cell-based; settings: MDA-MB-231, 24 h
MCF7 [3] = assay: Antiproliferative activity against human MCF7 cells after 24 hrs by SRB assay; format: functional, cell-based; settings: MCF7, 24 h
KB [4] = assay: Antiproliferative activity against human KB cells after 72 hrs by SRB assay; format: functional, cell-based
A549 [5] = assay: Antiproliferative activity against human A549 cells after 24 hrs by SRB assay; format: functional, cell-based; settings: A549, 24 h
Method in brief: (§1)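 Time-course: cells seeded at 4000–12 000 per well 24 h before compound exposure for 24, 48 or 72 h, as named in the line. Cells then fixed in 10% trichloroacetic acid, stained with 0.04% SRB, and dye solubilized in 10 mM Tris base read at 515 nm. […] Medium RPMI-1640 with 10% FBS.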

MDA-MB-231 [6] = assay: Antiproliferative activity against human MDA-MB-231 cells after 72 hrs by SRB assay; format: functional, cell-based; settings: MDA-MB-231, 72 h
MCF7 [7] = assay: Antiproliferative activity against human MCF7 cells after 72 hrs by SRB assay; format: functional, cell-based; settings: MCF7, 72 h
KB [8] = assay: Antiproliferative activity against human KB cells after 48 hrs by SRB assay; format: functional, cell-based
[9] = Antiproliferative activity against human KBVIN cells after 72 hrs by SRB assay; format: functional, cell-based
Method in brief: (§2)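 SRB assay. Cell suspensions were seeded at 4000–12 000 cells/well in RPMI-1640 with 2 mM L-glutamine, 25 mM HEPES, 10% FBS, streptomycin and penicillin. Cells were exposed to compounds for 72 h. For the time course, cells were plated 24 h before treatment and then exposed for 24, 48 or 72 h. Cells were fixed in 10% TCA and stained with 0.04% SRB. Bound dye was dissolved in 10 mM Tris and read at 515 nm.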

[10] = Antiproliferative activity against human KBVIN cells after 48 hrs by SRB assay; format: functional, cell-based; method in brief: as §2
[11] = Antiproliferative activity against human KBVIN cells after 24 hrs by SRB assay; format: functional, cell-based; method in brief: as §2
A549 [12] = assay: Antiproliferative activity against human A549 cells after 48 hrs by SRB assay; format: functional, cell-based; settings: A549, 48 h; method in brief: as §1
KB [13] = assay: Antiproliferative activity against human KB cells after 24 hrs by SRB assay; format: functional, cell-based
MDA-MB-231 [14] = assay: Antiproliferative activity against human MDA-MB-231 cells after 48 hrs by SRB assay; format: functional, cell-based; settings: MDA-MB-231, 48 h
A549 [15] = assay: Antiproliferative activity against human A549 cells after 72 hrs by SRB assay; format: functional, cell-based; settings: A549, 72 h; method in brief: as §1
Homo sapiens [16] = species on record: Homo sapiens; assay: Antiproliferative activity against human […] cells at 10 to 100 nM after 48 hrs by SRB assay; format: functional, cell-based
NCI/ADR-RES = assay: Antiproliferative activity against human NCI-ADR-RES cells after 48 hrs by SRB assay
Homo sapiens [17] = species on record: Homo sapiens; assay: Antiproliferative activity against human non-small cell lung cancer cells at 10 to 100 nM after 48 hrs by SRB assay; format: functional
Breast carcinoma cell = assay: Antiproliferative activity against human breast cancer cells at 10 to 100 nM after 48 hrs by SRB assay; format: functional, cell-based
Melanoma cell = assay: Antiproliferative activity against human melanoma cells at 10 to 100 nM after 48 hrs by SRB assay; format: functional, cell-based
MDA-MB-231 [18] = assay: Cell cycle arrest in human MDA-MB-231 cells assessed as accumulation at sub-G1 phase at 10 times IC50 after 48 hrs by propidium iodide staining based flow cytometry; format: functional
Method in brief: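 DMSO served as vehicle control and combretastatin A-4 at 0.1 μM as the G2/M-arrest control. Harvested cells were fixed and stained with propidium iodide plus RNase. DNA content was analysed by flow cytometry, and sub-G1 cells were counted. Each experiment was done at least twice.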

Prostatic carcinoma cell = assay: Antiproliferative activity against human prostate cancer cells at 10 to 100 nM after 48 hrs by SRB assay; format: functional
Ovarian carcinoma cell = assay: Antiproliferative activity against human ovarian cancer cells at 10 to 100 nM after 48 hrs by SRB assay; format: functional, cell-based
Homo sapiens [19] = species on record: Homo sapiens; assay: Antiproliferative activity against human renal cancer cells at 10 to 100 nM after 48 hrs by SRB assay; format: functional, cell-based
CNS carcinoma cell = assay: Antiproliferative activity against human CNS cancer cells at 10 to 100 nM after 48 hrs by SRB assay; format: functional, cell-based
Leukemia cell = assay: Antiproliferative activity against human leukemia cells at 10 to 100 nM after 48 hrs by SRB assay; format: functional, cell-based
A549 [20] = assay: Antiproliferative activity against human A549 cells at 40 uM after 72 hrs by SRB assay; format: functional, cell-based
KB [21] = assay: Antiproliferative activity against human KB cells at 40 uM after 72 hrs by SRB assay; format: functional, cell-based
Homo sapiens [22] = species on record: Homo sapiens; assay: Antiproliferative activity against human KBVIN cells at 40 uM after 72 hrs by SRB assay; format: functional, cell-based
MCF7 [23] = assay: Antiproliferative activity against human MCF7 cells at 40 uM after 72 hrs by SRB assay; format: functional, cell-based
MDA-MB-231 [24] = assay: Antiproliferative activity against human MDA-MB-231 cells at 40 uM after 72 hrs by SRB assay; format: functional, cell-based

SMILES | pIC50 (MCF7 [1]) | pIC50 (MDA-MB-231 [2]) | pIC50 (MCF7 [3]) | pIC50 (KB [4]) | pIC50 (A549 [5]) | pIC50 (MDA-MB-231 [6]) | pIC50 (MCF7 [7]) | pIC50 (KB [8]) | pIC50 [9] | pIC50 [10] | pIC50 [11] | pIC50 (A549 [12]) | pIC50 (KB [13]) | pIC50 (MDA-MB-231 [14]) | pIC50 (A549 [15]) | Activity (A549 [20]) | Activity (KB [21]) | Activity (Homo sapiens [22]) | Activity (MCF7 [23]) | Activity (MDA-MB-231 [24]) | other results
CC[C@H]1CN2CCc3cc(O)c(OC)cc3[C@@H]2C[C@@H]1C[C@H]1NCCc2c1[nH]c1ccc(O)cc21 | 6.57 | 6.72 | 6.60 | 6.21 | 6.44 | 6.66 | 6.42 | 6.33 | < 5.00 | < 5.00 | < 5.00 | 6.52 | 6.54 | 6.64 | 6.21 | – | – | – | – | – | –
CC[C@H]1CN2CCc3c(cc(OC)c(OC)c3O)[C@@H]2C[C@@H]1C[C@H]1NCCc2c1[nH]c1ccc(O)cc21 | 6.80 | 7.22 | 6.92 | 6.68 | 6.68 | 7.10 | 6.68 | 6.82 | < 5.00 | 4.95 | 5.05 | 6.64 | 7.05 | 7.10 | 6.55 | – | – | – | – | – | Activity (Homo sapiens [16]): Active; Activity (NCI/ADR-RES): Active; Activity (Homo sapiens [17]): Active; Activity (Breast carcinoma cell): Active; Activity (Melanoma cell): Active; Activity (MDA-MB-231 [18]): Active; Activity (Prostatic carcinoma cell): Active; Activity (Ovarian carcinoma cell): Active; Activity (Homo sapiens [19]): Active; Activity (CNS carcinoma cell): Active; Activity (Leukemia cell): Active
C=C[C@H]1[C@H](O[C@@H]2O[C@H](CO)[C@@H](O)[C@H](O)[C@H]2OC(=O)/C=C/c2cc(OC)c(O)c(OC)c2)OC=C2C(=O)N3CCc4cc(O)c(OC)cc4[C@H]3C[C@H]21 | – | – | – | – | – | – | – | – | – | – | – | – | – | – | – | inactive | inactive | inactive | inactive | inactive | –
COc1cccc2c1C(=O)c1c(O)c3c(c(O)c1C2=O)C[C@@](O)(C(=O)CO)C[C@@H]3O[C@H]1C[C@H](N)[C@H](O)[C@H](C)O1 [DOXORUBICIN] | – | – | – | 6.66 | – | – | – | 6.47 | < 6.00 | < 6.00 | < 6.00 | – | 6.09 | – | – | – | – | – | – | – | –
C=C[C@H]1[C@H](O[C@@H]2O[C@H](CO)[C@@H](O)[C@H](O)[C@H]2OC(=O)/C=C/c2cc(OC)c(O)c(OC)c2)OC=C2C(=O)N3CCc4cc(O)c(O)cc4[C@H]3C[C@H]21 | – | – | – | – | – | – | – | – | – | – | – | – | – | – | – | inactive | inactive | inactive | inactive | inactive | –
CC(=O)O[C@H]1C(=O)[C@@]2(C)[C@H]([C@H](OC(=O)c3ccccc3)[C@]3(O)C[C@H](OC(=O)[C@H](O)[C@@H](NC(=O)c4ccccc4)c4ccccc4)C(C)=C1C3(C)C)[C@]1(OC(C)=O)CO[C@@H]1C[C@@H]2O [PACLITAXEL] | – | – | – | – | – | – | – | – | 5.62 | 5.54 | < 5.52 | – | – | – | – | – | – | – | – | – | –
